Experimental findings from PMC4096895 (Organic & biomolecular chemistry, 2014) are described below.

The structures appear in SMILES notation.

Series [1] concerns the target β-galactosidase (A. oryzae) (Aspergillus oryzae, UniProt Q2UCU3). Put plainly: Assay for the inhibited enzymatic substrate hydrolysis. The following applies: 50 mM acetate buffer pH 5.0, 30 °C. The series is classed as biochemical.
Series [2] is described as follows: Amidine stability assay. It is filed as physicochemical. The procedure, abridged: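 Test compound kept as a 0.168 M stock in nanopure water at ambient temperature, and aliquots were diluted into the incubation buffer. Samples were flash-frozen in liquid nitrogen and stored at −18°C until analysis. Quantification was by HPLC on a carbohydrate Na+ (8%) column at 80°C, with nanopure water as eluent at 0.4 mL/min and light-scattering detection.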

Series [3] deals with β-galactosidase (A. oryzae). Put plainly: Assay for enzymatic substrate hydrolysis. The following applies: 50 mM acetate buffer pH 5.0, 30 °C, no inhibitor. It is filed as biochemical, Aspergillus oryzae.
The nature of series [4]: Water solubility under the kinetic assay conditions. It is filed as physicochemical. Particulars: under the used assay condition (50 mM acetate buffer pH 5).

Sequence of β-galactosidase (A. oryzae) (Aspergillus oryzae, UniProt Q2UCU3) (Q2UCU3 19-1005): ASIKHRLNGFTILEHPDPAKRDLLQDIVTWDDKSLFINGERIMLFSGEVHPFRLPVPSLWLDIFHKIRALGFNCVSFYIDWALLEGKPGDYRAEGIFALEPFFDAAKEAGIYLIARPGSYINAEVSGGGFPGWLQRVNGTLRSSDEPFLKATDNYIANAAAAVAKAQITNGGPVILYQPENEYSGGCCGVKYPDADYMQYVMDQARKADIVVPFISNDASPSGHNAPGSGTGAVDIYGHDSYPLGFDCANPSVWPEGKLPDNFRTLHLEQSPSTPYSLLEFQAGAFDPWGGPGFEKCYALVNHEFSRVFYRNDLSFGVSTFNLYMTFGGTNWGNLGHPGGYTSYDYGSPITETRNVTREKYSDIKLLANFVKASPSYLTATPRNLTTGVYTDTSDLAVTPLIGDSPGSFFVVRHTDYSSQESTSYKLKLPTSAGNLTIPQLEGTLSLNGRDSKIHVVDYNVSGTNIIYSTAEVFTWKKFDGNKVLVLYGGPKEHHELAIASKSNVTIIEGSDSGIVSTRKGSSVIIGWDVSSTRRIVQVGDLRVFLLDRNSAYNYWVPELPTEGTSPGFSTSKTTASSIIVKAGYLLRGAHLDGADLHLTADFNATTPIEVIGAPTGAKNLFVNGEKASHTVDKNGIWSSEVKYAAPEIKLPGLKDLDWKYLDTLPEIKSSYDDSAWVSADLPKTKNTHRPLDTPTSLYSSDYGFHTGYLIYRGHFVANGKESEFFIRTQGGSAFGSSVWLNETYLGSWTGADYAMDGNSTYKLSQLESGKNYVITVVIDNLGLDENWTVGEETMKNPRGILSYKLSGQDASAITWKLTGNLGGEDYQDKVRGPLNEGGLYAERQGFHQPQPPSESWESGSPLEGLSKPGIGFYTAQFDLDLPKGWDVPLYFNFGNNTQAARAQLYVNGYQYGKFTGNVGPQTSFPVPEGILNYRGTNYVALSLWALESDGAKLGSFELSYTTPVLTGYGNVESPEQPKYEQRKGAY

As for `Cc1ccc(CN=C2N[C@H](CO)[C@H](O)[C@H](O)[C@H]2O)cc1` [1d, p-methylbenzyl-D-galactonoamidine], the Ki – broadly, the dissociation constant of the complex between target and ligand, obtained from inhibition or displacement – in series [1] (substrate 2a) worked out at 23.3 nM; in series [1] (substrate 2b), 14.1 nM; in series [1] (substrate 2c), 13.3 nM; in series [1] (substrate 2e) it was 16.5 nM; in series [1] (substrate 2f), 24.6 nM; in series [1] (substrate 2g), 55.7 nM. Besides, the Ki in series [1] (substrate 2i) stood at 11.5 nM; in series [1] (substrate 2k), 8 nM; in series [1] (substrate 2h), 15.1 nM; in series [1] (substrate 2d), 11.6 nM. The stability result was “sufficient stability” in series [2] (5 mM CAPS buffer at pH 10.5 and 0°C, preliminary results); “sufficient stability” in series [2] (5 mM TAPS buffer at pH 9 and 10°C, preliminary results); “insufficient stability” in series [2] (50 mM CAPS buffer at pH 10.5 and 72°C). For the same compound, the “stability (HPLC)” value in series [2] (acetate buffer at 30°C, same amount of time (3h)) is given as “no evidence for compound decomposition”. In series [2] (nanopure water at 30, 50 or 72°C), this compound came in with a time found stable of at least 3 h.

As to `OCC1NC(=NCc2cccc(F)c2)C(O)C(O)C1O` [1f, 3-fluorobenzyl-D-galactonoamidine], the Ki stood at 16.4 nM in series [1] (substrate 2a); 22.3 nM in series [1] (substrate 2b); 18.1 nM in series [1] (substrate 2c); 14.2 nM in series [1] (substrate 2e); 30.3 nM in series [1] (substrate 2f); 58.1 nM in series [1] (substrate 2g). Also, the inhibition constant Ki is 13.7 nM in series [1] (substrate 2i), 20.3 nM in series [1] (substrate 2k), 22.8 nM in series [1] (substrate 2h) and 13.3 nM in series [1] (substrate 2d).

As to `O=[N+]([O-])c1ccccc1O[C@@H]1O[C@H](CO)[C@H](O)[C@H](O)[C@H]1O` [2a, 2-nitrophenyl-β-D-galactopyranoside, reference compound], in series [3], the Michaelis-Menten constant (Km) (as a rule, the concentration of substrate that gives half-maximal velocity) came out at 1270 µM and the kcat (commonly the maximal rate divided by the concentration of active sites) turned out to be 76.5 s⁻¹.

Consider `Cc1ccc(O[C@@H]2O[C@H](CO)[C@H](O)[C@H](O)[C@H]2O)c([N+](=O)[O-])c1` [2b, 4-Methyl-2-nitrophenyl-β-D-galactopyranoside], for which, in series [3], the Michaelis constant (Km) turned out to be 1490 µM and the turnover number (kcat) worked out at 80.13 s⁻¹.

Turning to `O=[N+]([O-])c1cc(F)ccc1O[C@@H]1O[C@H](CO)[C@H](O)[C@H](O)[C@H]1O` [2c, 4-Fluoro-2-nitrophenyl-β-D-galactopyranoside], in series [3], the Michaelis-Menten constant (Km) stood at 1240 µM and the turnover number (kcat) worked out at 77.63 s⁻¹.

As to `O=[N+]([O-])c1cc(Cl)ccc1O[C@@H]1O[C@H](CO)[C@H](O)[C@H](O)[C@H]1O` [2d, 4-Chloro-2-nitrophenyl-β-D-galactopyranoside], in series [3], the Michaelis constant (Km) was 960 µM and the turnover number (kcat) turned out to be 68.97 s⁻¹.

For `O=[N+]([O-])c1cc(Br)ccc1O[C@@H]1O[C@H](CO)[C@H](O)[C@H](O)[C@H]1O` [2e, 4-Bromo-2-nitrophenyl-β-D-galactopyranoside], in series [3], the Km was found to be 1100 µM and the kcat came out at 64.7 s⁻¹.

In the case of `O=[N+]([O-])c1ccc(F)cc1O[C@@H]1O[C@H](CO)[C@H](O)[C@H](O)[C@H]1O` [2f, 5-Fluoro-2-nitrophenyl-β-D-galactopyranoside], in series [3], the Km came out at 1780 µM and the turnover number (kcat) turned out to be 64.77 s⁻¹.

Take `Cc1ccc([N+](=O)[O-])c(O[C@@H]2O[C@H](CO)[C@H](O)[C@H](O)[C@H]2O)c1` [2g, 5-Methyl-2-nitrophenyl-β-D-galactopyranoside]: in series [3], the Km is 4270 µM and the kcat was 70.15 s⁻¹.

Consider `O=[N+]([O-])c1ccc(O[C@@H]2O[C@H](CO)[C@H](O)[C@H](O)[C@H]2O)cc1` [2h, 4-nitrophenyl-β-D-galactopyranoside, reference compound], for which, in series [3], the Km is 840 µM and the turnover number (kcat) stood at 53.97 s⁻¹.

With `O=[N+]([O-])c1ccc(O[C@@H]2O[C@H](CO)[C@H](O)[C@H](O)[C@H]2O)c(F)c1` [2i, 2-Fluoro-4-nitrophenyl-β-D-galactopyranoside], in series [3], the Michaelis-Menten constant (Km) came to 920 µM and the kcat stood at 61.17 s⁻¹.

Consider `O=[N+]([O-])c1ccc(O[C@@H]2O[C@H](CO)[C@H](O)[C@H](O)[C@H]2O)c(Cl)c1` [2k, 2-Chloro-4-nitrophenyl-β-D-galactopyranoside], for which, in series [3], the Michaelis-Menten constant (Km) came out at 700 µM and the catalytic constant (kcat) stood at 39.68 s⁻¹.

Regarding `COc1ccc(O[C@@H]2O[C@H](CO)[C@H](O)[C@H](O)[C@H]2O)c([N+](=O)[O-])c1` [2p, 4-Methoxy-2-nitrophenyl-β-D-galactopyranoside], the water solubility result in series [4] was “surprising low water solubility”.
